# Screens as filed in PubChem BioAssay.
# ADAM10 inh: inhibitors of human ADAM10; O14672; recombinant ADAM10, EDANS/DABCYL FRET peptide cleavage, 3 h; inhibition, % at 7 µM; 0.62% of 370,000 active;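 active = inhibition above a per-campaign cutoff equal to the mean of compounds falling between control-based bounds plus 3 SD, cut at about 20% in these data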;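 note: 0% = DMSO wells while the 100% control is not disclosed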
# Target sequence (O14672 214-748 limits assumed): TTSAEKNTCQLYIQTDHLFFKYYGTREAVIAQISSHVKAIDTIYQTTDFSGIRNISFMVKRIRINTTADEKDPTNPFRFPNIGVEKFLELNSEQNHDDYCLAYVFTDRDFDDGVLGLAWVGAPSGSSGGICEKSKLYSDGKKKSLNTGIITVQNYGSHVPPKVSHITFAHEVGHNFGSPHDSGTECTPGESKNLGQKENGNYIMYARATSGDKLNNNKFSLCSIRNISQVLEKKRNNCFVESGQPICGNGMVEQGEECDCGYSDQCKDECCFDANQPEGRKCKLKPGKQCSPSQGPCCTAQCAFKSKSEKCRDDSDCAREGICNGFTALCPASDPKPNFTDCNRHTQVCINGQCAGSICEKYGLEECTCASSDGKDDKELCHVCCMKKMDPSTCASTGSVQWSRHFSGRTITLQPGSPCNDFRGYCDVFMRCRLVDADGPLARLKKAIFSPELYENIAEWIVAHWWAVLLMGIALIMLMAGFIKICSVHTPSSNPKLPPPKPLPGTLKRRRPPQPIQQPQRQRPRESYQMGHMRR
# ADAM17 inh: inhibits human ADAM17; P78536; recombinant ADAM17, EDANS/DABCYL FRET peptide cleavage; inhibition, % at 6.95 µM; 0.83% of 370,000 active; AID 720648;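 active = inhibition above the mean of compounds lying between control limits plus 3 SD, set per campaign, cut at about 8.5% in these data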;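 note: 0% = DMSO-only wells as the low control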
# MPTP block: inhibitors of mitochondrial permeability transition pore | isolated mouse mitochondria, Ca2+ swelling absorbance, 30 min | inhibition, % at 10 µM | 1.4% of 360,000 active | AID 602449;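 active = inhibition of 50% or more, scaled per plate between neutral and stimulator controls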;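 note: 0% = DMSO wells given calcium and 100% = 1 mM EGTA wells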
# SKN-1 block: inhibitors of C. elegans SKN-1; C. elegans VP596 Pgst-4::GFP/RFP ratio, acrylamide-induced, 24 h; AID 624304; 0.49% of 360,000 active; inhibition, % at 21.8 µM;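 active = interference check ratio from 0.5 to 1.5 plus GFP to RFP signal ratio inhibition reaching or exceeding a fixed threshold, cut at about 30% in these data, passing the limit was not always enough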
# GRIN3A LBD mod: modulates the human NR3A ligand-binding domain; NR3A LBD differential scanning fluorimetry, Tm shift; 0% = protein alone, 100% = glycine-bound protein; Tm shift relative to glycine control, % at 25 µM; 2.5% of 340,000 active; AID 1259313;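 active = melting temperature shift of at least 10% of the positive control shift, at one fixed dose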
# MT1-MMP act inh: MT1-MMP (human) activation inhibition | GFP/RFP ratio change, % at 20 µM | HT1080 RFP-PRO-GFP cells, GFP/RFP ratio fluorescence, overnight; percent of plate control window, DMSO zero | 0.061% of 360,000 active | P50281;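 active = GFP/RFP ratio change of at least 30% with cell ATP level not reduced by more than half and red fluorescence within 50% of control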
#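 Compound: 20 µM single dose, 1% DMSO / System: HT1080 RFP-PRO-GFP cells / Controls: DMSO and RFP-L50D-GFP cell wells / Read-out basis: GFP/RFP fluorescence ratio / Schedule: overnight compound exposure at 37 °C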
# MPTP counter: mitochondrial membrane potential, counter-screen; AID 624504; 78% of 5,000 active; shares compounds with MPTP block; inhibition, % at 10 µM; isolated mitochondria, Rhodamine 123 fluorescence; in the data active = inhibition above about 22%;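 note: 0% = DMSO vehicle and 100% = positive control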
# MPTP abs DR: MPTP inhibition, dose response swelling confirmation | shares compounds with MPTP block | isolated mitochondria swelling, absorbance | IC50, µM | 58% of 780 active; in the data active = IC50 below about 20 µM
# MPTP counter DR: counter-screen for mitochondrial permeability transition pore inhibitors, dose response; shares compounds with MPTP block; isolated mitochondria counterscreen, fluorescence read-out; IC50, µM; 49% of 780 active; AID 651564; in the data active = IC50 below about 80 µM
# Active calls of the source: *; / = no result shown. Only some compounds are listed: those with a hit (about 4.7% of all), similar ones and a draw of the others.
SMILES,ADAM10 inh,ADAM17 inh,MPTP block,SKN-1 block,GRIN3A LBD mod,MT1-MMP act inh,MPTP counter,others
CCC1NC(=O)c2cccnc2-n2c1nc1cc(OC)c(OC)cc1c2=O (configuration not stated),-16.4,-6.5,-2.1,3.0,/,2.6,/,
COc1ccc([N+](=O)[O-])cc1N(CC(O)CN1CCCC1)S(=O)(=O)c1ccc(C)cc1 (configuration not stated),6.0,-1.1,-0.6,-7.0,0.4,-4.3,/,
COc1ccc(C(O)c2nc(-c3ccncc3)cs2)cc1 (configuration not stated),-2.7,2.4,56.6*,9.9,/,-3.6,66.2*,
O=C1c2ccccc2C2=Nc3ccccc3SC(c3ccc(Cl)cc3)C12 (configuration not stated),3.8,-0.8,89.2*,-0.6,0.6,-8.8,55.5*,
CC(=O)c1ccc(NC(=O)Nc2cccc(Cl)c2)cc1,8.2,-1.7,101.2*,-1.6,35.2*,0.5,88.0*,
COc1ccc(C(NC(=O)C2CCCCC2)c2c(O)ccc3ccccc23)cc1 (configuration not stated),-9.5,-2.8,81.0*,-7.0,1.9,-28.8,69.4*,
O=S(=O)(c1ccc(NC(=S)NCCc2ccccc2)cc1)N1CCOCC1,8.5,2.7,66.6*,1.2,23.9*,-2.7,85.1*,
C=C(C)[C@@H]1CC=C(CN2CCC(N3CCC(C(=O)N4CCCC4)CC3)CC2)CC1,6.4,-1.5,83.2*,-3.8,-2.1,3.8,46.8*,
CCOc1ccc(NS(=O)(=O)c2ccc(C(=O)NCC(c3ccco3)N3CCCC3)cc2)cc1 (configuration not stated),-0.9,0.7,0.5,-4.0,0.2,3.0,/,
CCSc1nnc(NC(=O)NC(C)(C(F)(F)F)C(F)(F)F)s1,8.0,-0.8,92.2*,8.4,-8.7,-6.5,93.2*,
CN(C)/C=C1/Sc2ccccc2C1=O,-17.6,-8.2,-1.1,1.4,0.7,-4.7,/,
CCC(C)c1ccccc1N=Cc1ccc2c(c1)OCO2 (configuration not stated),7.5,-1.1,71.2*,-14.5,0.5,-0.2,2.0,MPTP abs DR=>100;MPTP counter DR=>80
COc1ccc(F)cc1CN1CCN(CC(=O)N2CCc3ccccc32)CC1,2.7,-5.3,-2.4,10.3,-0.5,2.9,/,
O=C(CCc1ccccc1)NC(NC(=S)Nc1ccc(Br)cc1)C(Cl)(Cl)Cl (configuration not stated),1.1,-0.7,80.8*,9.9,13.7*,4.6,81.2*,
Cc1ccc(C(=O)N2CCN(c3ncnc4c(C)csc34)CC2)cc1,-5.3,0.9,33.8,-12.2,1.1,8.1,/,
Cc1cccc(/C=N/NC(=O)c2ccccc2OCc2cccc(Br)c2)n1,4.0,1.2,0.3,4.2,-2.3,-1.0,/,
CNC(=O)c1nc(C)n(-c2ccc([N+](=O)[O-])cc2)n1,-5.2,-0.8,-1.2,-5.5,-0.5,-0.6,/,
C/C(=N\Nc1ccc(C#N)cc1[N+](=O)[O-])c1ccc(C)o1,12.6,1.3,4.1,3.2,-0.1,9.0,/,
CCCn1c(N)c(C(=O)CSc2nncs2)c(=O)[nH]c1=O,-5.6,2.0,-0.5,13.1,1.1,-2.5,/,
O=[N+]([O-])c1ccc(N2CCN(Cc3ccccc3)CC2)c2c1no[n+]2[O-],5.1,0.5,98.5*,3.6,/,-179.8,12.2,
Cc1ccc(NC(=O)c2cc3ccccc3cc2O)cc1,14.4,-2.2,70.5*,31.1,22.3*,-13.3,72.9*,
O=C(O)CC1(O)C(=O)N(Cc2ccccc2)c2ccccc21 (configuration not stated),-0.5,-0.7,-1.3,-3.1,-1.9,-4.2,/,
O=C(N/N=C/c1cccc(C(F)(F)F)c1)c1ccccc1O,-3.1,-3.5,64.8*,11.5,2.2,0.2,54.9*,
CNC(=S)NNC(=O)CNc1ccc(C)c(Cl)c1,6.1,2.3,0.7,-5.5,-0.7,0.1,/,
S=C(NCc1ccc2c(c1)OCO2)NC1CCN(Cc2ccccc2)CC1,1.2,0.5,74.2*,7.1,0.5,3.4,4.5,MPTP abs DR=10.9*;MPTP counter DR=53.7*
Cc1ccccc1NC(=O)CSc1nc(=O)n(CCN2CCOCC2)c2c1CCCC2,4.0,-3.2,-1.9,15.9,1.1,-0.3,/,
